Results from paper PMC7038784 (Clinical cancer research : an official journal of the …, 2019).

Columns and labels:
[1] = test system: DTC; conditions: study of 20 patients; cited from earlier work
[2] = test system: progressive radioiodine refractory DTC; conditions: cited from earlier work
[3] = test system: thyroid cancer cell lines and xenograft models; conditions: preclinical studies in DTC; cited from earlier work
[4] = Plasma pharmacokinetics in DTC expansion cohort; assay type: in vivo, human; conditions: steady-state trough
In short: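 Oral once-daily dosing in patients, 28-day cycles. The VEGFR inhibitor was profiled over 0–24 h after the first dose (C1D1). Troughs for both drugs were taken on C1D15 and at the second biopsy (C2D1 ± 48 h). Plasma was acetonitrile-extracted and run by positive-ESI LC-MS/MS: MEK inhibitor range 1–200 ng/mL; VEGFR inhibitor range 0.010–1 μg/mL, with 1:100 dilution up to 100 μg/mL. Noncompartmental analysis: Cmax observed, AUC by linear trapezoidal rule, Css,min averaged from both troughs.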

Cn1cnc2c(F)c(Nc3ccc(Br)cc3Cl)c(C(=O)NOCCO)cc21 [Selumetinib]
PRs, patients [1]: five
stable disease, patients [1]: three

Cc1ccc(Nc2nccc(N(C)c3ccc4c(C)n(C)nc4c3)n2)cc1S(N)(=O)=O [pazopanib]
PR rate, papillary thyroid cancer ([2]; 5/11 patients as printed): 33%
PR rate, follicular thyroid cancer ([2]; 8/11): 73%
RECIST partial response (PR) rate ([2]; single-agent pazopanib, DTC overall): 49%
median PFS ([2]; single-agent pazopanib): 360 days
effect on p-ERK [3]: paradoxical upregulation of p-ERK
Css,min ([4]; pazopanib 800 mg with trametinib 2 mg daily): 33800 ± 17300 ng/mL

CC(=O)Nc1cccc(-n2c(=O)n(C3CC3)c(=O)c3c(Nc4ccc(I)cc4F)n(C)c(=O)c(C)c32)c1 [trametinib]
Css,min ([4]; trametinib 2 mg with pazopanib 800 mg daily): 18.7 ± 6.6 ng/mL
